The text below walks through data of ChEMBL document CHEMBL4387749, “Naphthalene-triazolopyrimidine hybrid compounds as potential multifunctional anti-Alzheimer's agents” (Bioorg Med Chem, 2019).

Assay [1] in a line: Antioxidant activity assessed as trolox equivalent of AAPH-induced radical scavenging activity at 100 uM preincubated for 15 mins followed by AAPH addition and measured at 1 minute interval for 80 mins by ORAC-FL assay. It is filed as functional. The method, boiled down:
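ORAC-FL in 75 mM phosphate buffer, pH 7.4. Fluorescein 70 nM final was preincubated with the antioxidant 15 min at 37 °C, then AAPH 12 mM final was added. Fluorescence read every minute for 80 min (ex 485/em 520 nm). Net AUC = AUC sample minus AUC blank. Trolox calibration 1–8 µM gave Trolox equivalents. At least three independent runs, each in triplicate.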

The target of assay [2] is T1, Amyloid-beta precursor protein (Homo sapiens, UniProt P05067). In words: Inhibition of self-induced amyloid beta (1 to 42) (unknown origin) aggregation at 75 uM measured after 48 hrs by ThT fluorescence assay relative to control. The gist of the method: (§1)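 Aβ1-42 is pretreated with HFIP (8 mg/ml) and dried to a film under nitrogen. The film is dissolved in DMSO to a 5 mM stock. This is diluted in 50 mM phosphate buffer, pH 7.4, to 100 µM final peptide, with or without compound, and incubated at 37 °C for 48 h. Samples are then diluted with 50 mM glycine-NaOH, pH 8.0, and fibrils quantified by ThT fluorescence. Blanks without Aβ are subtracted. Values are means ± SD of three experiments.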
T1 sequence (P05067 whole entry): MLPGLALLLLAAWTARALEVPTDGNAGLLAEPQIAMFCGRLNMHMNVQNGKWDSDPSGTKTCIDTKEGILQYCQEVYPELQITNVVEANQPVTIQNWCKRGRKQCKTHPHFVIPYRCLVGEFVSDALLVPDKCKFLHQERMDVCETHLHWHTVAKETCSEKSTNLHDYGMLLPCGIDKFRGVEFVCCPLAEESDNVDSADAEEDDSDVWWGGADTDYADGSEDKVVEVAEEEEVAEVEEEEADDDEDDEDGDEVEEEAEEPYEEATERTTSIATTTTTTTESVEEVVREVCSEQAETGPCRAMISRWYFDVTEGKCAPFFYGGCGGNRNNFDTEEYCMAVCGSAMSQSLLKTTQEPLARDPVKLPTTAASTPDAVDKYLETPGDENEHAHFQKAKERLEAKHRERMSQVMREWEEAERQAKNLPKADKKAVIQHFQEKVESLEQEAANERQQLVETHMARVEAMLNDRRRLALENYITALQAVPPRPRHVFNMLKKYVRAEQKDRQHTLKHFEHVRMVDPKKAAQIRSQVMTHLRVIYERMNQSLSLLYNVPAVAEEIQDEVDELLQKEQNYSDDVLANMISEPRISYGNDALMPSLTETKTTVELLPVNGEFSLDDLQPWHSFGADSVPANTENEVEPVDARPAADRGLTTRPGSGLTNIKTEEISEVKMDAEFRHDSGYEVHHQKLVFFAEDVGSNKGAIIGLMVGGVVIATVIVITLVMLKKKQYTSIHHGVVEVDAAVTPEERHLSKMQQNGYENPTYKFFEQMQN

Assay [3] concerns the target T1, Amyloid-beta precursor protein. The experiment in a line: Inhibition of self-induced amyloid beta (1 to 42) (unknown origin) aggregation at 12.5 uM measured after 48 hrs by ThT fluorescence assay relative to control. The gist of the method: as §1
The target is the same in assay [4]. The experiment in a line: Inhibition of self-induced amyloid beta (1 to 42) (unknown origin) aggregation at 100 uM measured after 48 hrs by ThT fluorescence assay relative to control. The method, boiled down: as §1
Assay [5] shares this target. The experiment in a line: Inhibition of HFIP-pretreated self-induced amyloid beta (1 to 42) (unknown origin) aggregation at 50 uM measured after 48 hrs by ThT fluorescence assay relative to control. The method, boiled down:
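Aβ1-42 pretreated with HFIP (8 mg/ml), dried under nitrogen, 5 mM stock in DMSO. Diluted in 50 mM phosphate buffer pH 7.4 to 100 µM final and incubated with or without 50 µM compound for 48 h at 37 °C. Diluted with glycine-NaOH 50 mM pH 8.0, then ThT fluorescence read. Buffer blanks included. Mean ± SD of three experiments.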

Assay [6] in a line: Antioxidant activity assessed as DPPH radical scavenging activity at 50 uM preincubated for 5 mins followed by DPPH addition and measured after 30 mins by ultraviolet spectrophotometric analysis relative to control. It is filed as functional. The method, boiled down:
(§2)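 DPPH (0.1 mM) in methanol. Test compound was added and held 5 min before DPPH, then 30 min incubation. Absorbance read at 517 nm. Scavenging % = (A1−A2)/A1×100, with A1 the control absorbance and A2 the compound absorbance. Run in triplicate in 96-well plates.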
A general note: Loss of DPPH colour is used to gauge radical scavenging.

The target of assay [7] is T1, Amyloid-beta precursor protein. The experiment in a line: Inhibition of self-induced amyloid beta (1 to 42) (unknown origin) aggregation at 50 uM for 48 hrs by TEM analysis. The method, boiled down:
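Aβ1-42 in 50 mM phosphate buffer, pH 7.4, is incubated with or without compound at 37 °C for 48 h, with a curcumin co-incubation and a 0 h sample as comparisons. 10 µL aliquots are applied to carbon grids for 1 min at room temperature, washed with water and negatively stained with sodium phosphotungstate for 1 min. Fibrils are then imaged by transmission electron microscopy.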

Assay [8] has the same target. In words: Disaggregation of self-induced amyloid beta (1 to 42) (unknown origin) preformed fibrils measured after 24 hrs by ThT fluorescence assay relative to control. The gist of the method:
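HFIP-pretreated Aβ1-42, DMSO stock, diluted in 50 mM phosphate buffer pH 7.4 (100 µM final). Incubated 48 h at 37 °C to form fibrils, then compound or buffer added and held 24 h at 37 °C. Diluted to 200 µl with glycine-NaOH 50 mM pH 8.0, then ThT fluorescence read. Peptide-free buffer blanks with and without compound. Triplicates.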

Assay [9] addresses Cholinesterase (Equus caballus, UniProt P81908). The experiment in a line: Inhibition of equine serum BuChE using butyrylthiocholine iodide as substrate preincubated for 5 mins followed by substrate addition and measured after 5 mins by Ellman method. The gist of the method:
(§3)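 Ellman method. Equine serum BuChE 0.06 U/mL (for ratio lines, electric eel AChE 0.22 U/mL) in 1 M potassium phosphate buffer. Enzyme stood 5 min with compound before 0.01 M DTNB was added, with butyrylthiocholine iodide as substrate (acetylthiocholine for AChE). Compound range 0.01–100 µM final. IC50 as mean ± SD of three independent experiments. SI = IC50 BuChE / IC50 AChE.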
On the technique in general: In Ellman's method for cholinesterases, released thiocholine reacts with DTNB.

For assay [10], the target named is T1, Amyloid-beta precursor protein. The experiment in a line: Inhibition of self-induced amyloid beta (1 to 42) (unknown origin) aggregation at 25 uM measured after 48 hrs by ThT fluorescence assay relative to control. The method, boiled down: as §1
Assay [11] deals with Acetylcholinesterase (Electrophorus electricus, UniProt O42275). In words: Inhibition of electric eel Ache using acetylthiocholine iodide as substrate preincubated for 5 mins followed by substrate addition and measured after 5 mins by Ellman method.
Chain of Acetylcholinesterase (O42275 whole entry): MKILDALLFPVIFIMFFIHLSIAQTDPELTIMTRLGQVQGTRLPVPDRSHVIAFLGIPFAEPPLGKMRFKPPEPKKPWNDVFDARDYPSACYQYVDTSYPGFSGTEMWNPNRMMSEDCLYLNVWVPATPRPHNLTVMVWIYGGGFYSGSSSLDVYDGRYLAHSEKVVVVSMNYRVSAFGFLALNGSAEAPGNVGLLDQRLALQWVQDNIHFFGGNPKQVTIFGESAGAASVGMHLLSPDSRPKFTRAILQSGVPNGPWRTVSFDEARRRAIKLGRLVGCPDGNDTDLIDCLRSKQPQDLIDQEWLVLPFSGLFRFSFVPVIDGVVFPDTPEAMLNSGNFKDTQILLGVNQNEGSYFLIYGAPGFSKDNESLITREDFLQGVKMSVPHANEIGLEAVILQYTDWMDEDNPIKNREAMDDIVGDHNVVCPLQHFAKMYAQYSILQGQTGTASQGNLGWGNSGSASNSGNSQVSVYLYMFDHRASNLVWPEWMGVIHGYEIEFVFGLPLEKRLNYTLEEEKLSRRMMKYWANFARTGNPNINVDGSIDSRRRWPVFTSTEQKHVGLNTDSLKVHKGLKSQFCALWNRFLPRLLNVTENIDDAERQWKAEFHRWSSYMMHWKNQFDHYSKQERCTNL
Assay [12] concerns the target T1, Amyloid-beta precursor protein. In words: Inhibition of self-induced amyloid beta (1 to 42) (unknown origin) aggregation measured after 48 hrs by ThT fluorescence assay. The gist of the method: as §1
Assay [13] in a line: Selectivity index, ratio of IC50 for equine serum BuChE to IC50 for electric eel Ache. The gist of the method: as §3
Assay [14] concerns the target T1, Amyloid-beta precursor protein. Particulars: 25 uM.
Assay [15] in a line: Antioxidant activity assessed as DPPH radical scavenging activity at 10 uM preincubated for 5 mins followed by DPPH addition and measured after 30 mins by ultraviolet spectrophotometric analysis relative to control. It is filed as functional. The method, boiled down:
as §2

The nature of assay [16]: Antioxidant activity assessed as DPPH radical scavenging activity at 100 uM preincubated for 5 mins followed by DPPH addition and measured after 30 mins by ultraviolet spectrophotometric analysis relative to control. It is filed as functional. The gist of the method: as §2

Active and inactive are the calls of the source. The rule behind the calls is not given here.

Chain of Cholinesterase (P81908 whole entry): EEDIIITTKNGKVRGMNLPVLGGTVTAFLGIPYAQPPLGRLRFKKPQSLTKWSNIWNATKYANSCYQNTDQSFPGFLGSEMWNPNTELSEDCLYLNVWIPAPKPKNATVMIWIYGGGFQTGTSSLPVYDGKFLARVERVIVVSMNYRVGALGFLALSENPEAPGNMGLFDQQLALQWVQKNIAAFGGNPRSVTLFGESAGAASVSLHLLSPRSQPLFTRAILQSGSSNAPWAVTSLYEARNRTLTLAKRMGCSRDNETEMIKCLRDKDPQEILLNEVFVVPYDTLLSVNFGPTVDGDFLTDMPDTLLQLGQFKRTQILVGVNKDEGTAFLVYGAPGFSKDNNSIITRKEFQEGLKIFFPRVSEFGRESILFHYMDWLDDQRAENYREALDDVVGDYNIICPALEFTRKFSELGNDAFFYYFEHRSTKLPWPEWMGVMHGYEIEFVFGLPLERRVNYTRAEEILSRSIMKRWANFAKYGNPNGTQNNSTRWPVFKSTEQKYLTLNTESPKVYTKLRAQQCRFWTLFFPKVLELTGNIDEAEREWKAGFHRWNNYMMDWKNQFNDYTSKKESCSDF

For orientation: inhibition means the drop in the measured response relative to a control, in per cent. Broadly, the IC50 is the concentration that inhibits the measured activity by half. Turning to `O=[N+]([O-])c1cccc(C2C=C(c3cccc4ccccc34)Nc3nncn32)c1` (stereo not drawn), the Activity (umolequiv/umol) in [1] is 0.508. Further, the inhibition in assay [2] was 85.8%; in [3], 42%; in assay [4] it was 91.4%; in assay [5], 72.8%; in assay [10] it was 59.3%. In addition, the figures for the Activity in assay [6] and in [8] were 33% and 58.8%, respectively. Further, the inhibition entry in assay [7] is “Active”. Also, the IC50 was above 100 µM in assay [9], above 100 µM in assay [11] and 17.4 µM in assay [12].
As to `Clc1ccccc1C1C=C(c2cccc3ccccc23)Nc2nncn21` (stereo not drawn), in assay [1], the Activity (umolequiv/umol) came to 0.39. Moreover, in assay [13], the Ratio IC50 turned out to be 1.03. Further, the inhibition in [5] was 40.4%. In addition, in assay [6], the Activity came out at 15.5%. Besides, the IC50 in assay [9] was 0.076 µM; in assay [11] it was 0.074 µM.
With `c1coc(-c2cc(-c3cccc4ccccc34)nc3nncn23)c1`, in assay [1], the Activity (umolequiv/umol) came to 0.101. For the same compound, the Ratio IC50 in assay [13] was determined as 37.7. The inhibition in assay [5] worked out at 12.1%. Moreover, in [6], the Activity is 20.4%. The results for the IC50 in [9] and in assay [11] were 0.528 µM and 0.014 µM, respectively.
Regarding `CN(C)c1ccc(-c2cc(-c3cccc4ccccc34)nc3nncn23)cc1`, the Activity (umolequiv/umol) in assay [1] came to 0.171. Moreover, the Ratio IC50 in assay [13] worked out at 166. In addition, the inhibition in [5] is 43.1%. Besides, the Activity in [6] came to 21.3%; in assay [8], 54.5%. Besides, the IC50 worked out at 20.9 µM in assay [9] and 0.126 µM in assay [11].
Regarding `Clc1ccc(C2C=C(c3cccc4ccccc34)Nc3nncn32)cc1` (stereo not drawn), the Activity (umolequiv/umol) in [1] stood at 0.268. Further, the Ratio IC50 in [13] is 2.42. Further, the inhibition result in assay [5] is “inactive”. In assay [6], the Activity came out at 19.2%. In addition, the IC50 stood at 0.9 µM in assay [9] and 0.371 µM in assay [11].
As for `COc1cc(/C=C/C(=O)CC(=O)/C=C/c2ccc(O)c(OC)c2)ccc1O`, in [14], the inhibition result was “Active”.
Consider `Fc1ccc(C2C=C(c3cccc4ccccc34)Nc3nncn32)cc1` (stereo not drawn), for which the Activity (umolequiv/umol) in assay [1] was 0.347. The inhibition in assay [2] was 87.5%; in [3], 70.4%; in [4] it was 95.4%; in assay [5], 85.5%; in [10], 82.4%. The Ratio IC50 in assay [13] was 19.7. Besides, the results for the Activity in assay [6] and in assay [8] were 36.2% and 62.6%, respectively. In addition, in assay [7], the inhibition entry was “Active”. Also, the IC50 in assay [9] is 39 µM; in assay [11], 1.91 µM; in assay [12], 3.87 µM.
Consider `c1ccc(-c2cc(-c3cccc4ccccc34)nc3nncn23)cc1`, for which the Activity (umolequiv/umol) in assay [1] was 0.301. Also, the Ratio IC50 in assay [13] was above 168. For the same compound, the inhibition result in assay [5] is “inactive”. Besides, the Activity in assay [6] was 18.8%. The IC50 was above 100 µM in assay [9] and 0.597 µM in [11].
`COc1ccc(OC)c(C2C=C(c3cccc4ccccc34)Nc3nncn32)c1` (stereo not drawn): in [1], the Activity (umolequiv/umol) was 0.472. The Ratio IC50 in assay [13] is above 160. For the same compound, in assay [5], the inhibition was determined as 42.1%. Also, the Activity came out at 53.8% in assay [6] and 47.9% in assay [8]. Also, the IC50 is above 100 µM in assay [9] and 0.602 µM in assay [11].
As to `O=C(O)c1cc(O)c(O)c(O)c1`, the Activity amounted to 66% in assay [15] and 95.3% in assay [16].
As to `COc1ccc(C2C=C(c3cccc4ccccc34)Nc3nncn32)cc1` (stereo not drawn), in [1], the Activity (umolequiv/umol) is 0.446. In assay [13], the Ratio IC50 worked out at 17.4. Further, the inhibition in assay [5] stood at 31.2%. In addition, the Activity in assay [6] came to 35%. The IC50 turned out to be 0.15 µM in assay [9] and 0.0086 µM in assay [11].
In the case of `COc1ccc(-c2cc(-c3cccc4ccccc34)nc3nncn23)cc1OC`, in assay [1], the Activity (umolequiv/umol) was 0.234. Further, the Ratio IC50 in assay [13] is above 33.4. Moreover, the inhibition in assay [5] was determined as 36.6%. Besides, the Activity in [6] turned out to be 27.9%. Further, the IC50 in [9] is above 100 µM; in [11] it was 3 µM.
